From ChEMBL document CHEMBL1145471, “Small molecule regulators of autophagy identified by an image-based high-throughput screen” (Proc Natl Acad Sci U S A, 2007)
The source made the active and inactive calls. The rule behind the calls is not given here.

Columns and labels:
H4 [1] = test: Effect on FYVE-RFP+ vesicle intensity per cell in human H4 cells after 4 hrs relative to control; format: functional; design: concentration or dose not given beside the values
How it was run: (§1)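 H4 cells stably expressing FYVE-RFP (H4-FYVE), grown in DMEM with 10% FBS, penicillin/streptomycin and 2 mM L-glutamine at 37°C, 5% CO2, seeded in 96-well plates and exposed to compound. Fixed in 4% paraformaldehyde, nuclei stained with 3 μg/ml DAPI, FYVE-RFP+ vesicles quantified by high-throughput fluorescence microscopy against DMSO control. Triplicate wells, mean ± SD.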

H4 [2] = test: Increase in long-lived protein degradation in human H4 cells after 24 hrs relative to control; format: functional; design: concentration or dose not given beside the values
H4 [3] = test: Increase in light chain 3-GFP+ autophagosome vesicle intensity per cell in human H4 cells at 7.0 uM after 24 hrs by high throughput fluorescence microscopy relative to control; format: functional
How it was run: (§2)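 H4 cells stably expressing LC3-GFP were grown in DMEM with 10% FBS and 2 mM L-glutamine at 37°C, 5% CO2. They were exposed to each compound for 24 h, with DMSO as negative and rapamycin as positive control. Cells were then fixed in 4% paraformaldehyde and stained with 3 μg/ml DAPI. High-throughput fluorescence imaging scored LC3-GFP spot number, size and intensity, expressed relative to DMSO. Mean ± SD of triplicates; experiments repeated three times.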

H4 [4] = test: Increase in long-lived protein degradation in human H4 cells after 4 hrs relative to control; format: functional; design: concentration or dose not given beside the values
H4 [5] = test: Increase in long-lived protein degradation in human H4 cells after 2 hrs relative to control; format: functional; design: concentration or dose not given beside the values
H4 [6] = test: Increase in long-lived protein degradation in human H4 cells after 1 hr relative to control; format: functional; design: concentration or dose not given beside the values
H4 [7] = test: Increase in light chain 3-GFP+ autophagosome vesicle area per cell in human H4 cells at 7.0 uM after 24 hrs by high throughput fluorescence microscopy relative to control; format: functional
How it was run: (§3)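 H4 cells stably expressing LC3-GFP, seeded in 96-well plates and exposed to compound for 24 h; screening concentrations were 3–12 μM, with rapamycin 0.22 μM and bafilomycin A1 0.40 μM. Cells fixed in 4% paraformaldehyde and stained with 3 μg/ml DAPI. Number, size and intensity of LC3-GFP spots measured by high-throughput fluorescence microscopy and expressed as percent of DMSO-treated wells. Rapamycin was the positive control. Triplicate wells, mean ± SD; experiments repeated three times.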

H4 [8] = test: Effect on FYVE-RFP+ vesicle intensity per cell in human H4 cells after 2 hrs relative to control; format: functional; design: concentration or dose not given beside the values; how it was run: as §1
H4 [9] = test: Induction of light chain 3-GFP level in human H4 cells at 7.0 uM after 24 hrs by high throughput fluorescence microscopy relative to control; format: functional
How it was run: (§4)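 H4 cells stably expressing LC3-GFP, grown in DMEM with 10% FBS, penicillin/streptomycin and 2 mM L-glutamine at 37°C, 5% CO2. Cells were seeded in 96-well plates and exposed to library compounds at 3–12 μM for 24 h, then fixed in 4% paraformaldehyde and stained with 3 μg/ml DAPI. LC3-GFP spot number, size and intensity were measured by high-throughput fluorescence microscopy and expressed relative to DMSO. Triplicates, mean ± SD.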

H4 [10] = test: Effect on FYVE-RFP+ vesicle intensity per cell in human H4 cells after 8 hrs relative to control; format: functional; design: concentration or dose not given beside the values; how it was run: as §1
H4 [11] = test: Increase in light chain 3-GFP+ autophagosome vesicle number per cell in human H4 cells at 7.0 uM after 24 hrs by high throughput fluorescence microscopy relative to control; format: functional; how it was run: as §2
[12] = biological target: Serine/threonine-protein kinase mTOR (Homo sapiens, UniProt P42345); test: Effect on mTOR phosphorylation in human H4 cells at 3.7 uM after 4 hrs; format: cell-based
How it was run: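 H4 cells exposed to compound for 4 h. Lysates analysed by Western blot with anti-phospho and anti-total mTOR antibodies, with actin as loading control. Rapamycin served as reference.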

H4 [13] = test: Reduction of poly(Q) level in human H4 cells expressing EGFP-Q79-HA after 24 hrs; format: functional, cell-based
How it was run: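 H4 cells were transiently transfected with an EGFP-Q79-HA expression vector. The medium was replaced 6 h after transfection and compounds were added. Poly(Q) was detected with anti-HA antibody.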

H4 [14] = test: Increase in ratio of light chain 3 subunit 2 to light chain 3 subunit 1 in human H4 cells at 3.7 uM after 4 hrs by Western blot; format: functional, cell-based
How it was run: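 H4 cells were treated with each compound for 4 h, then lysed. Lysates were immunoblotted with anti-LC3 antibody, with actin as loading control. LC3II and LC3I bands were compared as an LC3II/LC3I ratio.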

H4 [15] = test: Increase in light chain 3-GFP+ autophagosome vesicle area per cell in human H4 cells at 3.7 uM after 24 hrs by high throughput fluorescence microscopy relative to control; format: functional; how it was run: as §3
H4 [16] = test: Induction of light chain 3-GFP level in human H4 cells at 3.7 uM after 24 hrs by high throughput fluorescence microscopy relative to control; format: functional; how it was run: as §4
H4 [17] = test: Increase in light chain 3-GFP+ autophagosome vesicle intensity per cell in human H4 cells at 3.7 uM after 24 hrs by high throughput fluorescence microscopy relative to control; format: functional; how it was run: as §3
H4 [18] = test: Increase in light chain 3-GFP+ autophagosome vesicle number per cell in human H4 cells at 3.7 uM after 24 hrs by high throughput fluorescence microscopy relative to control; format: functional; how it was run: as §2
H4 [19] = test: Increase in light chain 3-GFP+ autophagosome vesicle intensity per cell in human H4 cells at 7.7 uM after 24 hrs by high throughput fluorescence microscopy relative to control; format: functional
How it was run: (§5)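 H4 cells stably expressing LC3-GFP, seeded in 96-well plates and exposed to compound for 24 h; fixed in 4% paraformaldehyde, nuclei stained with 3 μg/ml DAPI. Automated fluorescence microscopy scored number, size and intensity of LC3-GFP spots; values expressed relative to DMSO-treated wells, rapamycin positive control. Triplicate wells, mean ± SD; experiments repeated three times.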

H4 [20] = test: Increase in light chain 3-GFP+ autophagosome vesicle area per cell in human H4 cells at 7.7 uM after 24 hrs by high throughput fluorescence microscopy relative to control; format: functional; how it was run: as §5
H4 [21] = test: Increase in light chain 3-GFP+ autophagosome vesicle number per cell in human H4 cells at 7.7 uM after 24 hrs by high throughput fluorescence microscopy relative to control; format: functional
How it was run: (§6)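 H4 cells stably expressing LC3-GFP, kept in DMEM/10% FBS at 37°C, 5% CO2, were seeded in 96-well plates and exposed to compound for 24 h. Cells were then fixed in 4% paraformaldehyde and stained with 3 μg/ml DAPI. Automated fluorescence microscopy scored the number, size and intensity of LC3-GFP spots. Values are percent of DMSO wells, in triplicate, mean ± SD. Rapamycin served as positive control.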

H4 [22] = test: Induction of light chain 3-GFP level in human H4 cells at 7.7 uM after 24 hrs by high throughput fluorescence microscopy relative to control; format: functional; how it was run: as §6

Row | Structure (SMILES) | Activity (H4 [1]) [%] | Activity (H4 [2]) [%] | Activity (H4 [4]) [%] | Activity (H4 [5]) [%] | Activity (H4 [6]) [%] | Activity (H4 [8]) [%] | Activity (H4 [10]) [%] | further results
1 | COC(=O)C1=C(C)NC(C)=C([N+](=O)[O-])C1c1ccccc1C(F)(F)F (stereo unspecified) | 57.79 | 102.15 | 115.35 | 115.5 | 104.43 | 110.18 | 79.7 | Activity (H4 [3]): 181.32%; Activity (H4 [7]): 165.46%; Activity (H4 [9]): 134.45%; Activity (H4 [11]): 146.82%
2 | CCCCc1oc2ccccc2c1C(=O)c1cc(I)c(OCCN(CC)CC)c(I)c1 [AMIODARONE] | 89.23 | 116.73 | 110.75 | 122.42 | 101.32 | 92.5 | 83.45 | Activity [12]: inactive; Activity (H4 [13]): Dose-dependent effect; Activity (H4 [14]): Active; Activity (H4 [15]): 236.64%; Activity (H4 [16]): 138.5%; Activity (H4 [17]): 327.25%; Activity (H4 [18]): 189.25%
3 | CN1CCN(C2=Nc3cc(Cl)ccc3Nc3ccccc32)CC1 [CLOZAPINE] | 74.79 | 119.5 | 11.93 | 125.71 | 115.64 | 64.04 | 78.38 | Activity (H4 [19]): 350.13%; Activity (H4 [20]): 275.5%; Activity (H4 [21]): 216.53%; Activity (H4 [22]): 139.18%
